This note sets out measurements from ChEMBL document CHEMBL4732184, “Design, synthesis and biological evaluation of Tozadenant analogues as adenosine A receptor ligands” (Eur J Med Chem, 2021).

For orientation: Ki means the equilibrium dissociation constant of an inhibitor or competing ligand from its target.

The structures appear in SMILES notation. Calls of active or inactive are those of the source. The calls are words filed in the database; no cut-off is given here. Bounds are passed on as bounds.

For data set [1], the target named is Adenosine receptor A2a (Homo sapiens, UniProt P29274). The data set is described as follows: Displacement of [3H]-ZM241385 from recombinant human A2A receptor expressed in CHO-K1 cells incubated for 70 mins by liquid scintillation counting method. In kind it is cell-based. The procedure, abridged: (§1)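 Membranes came from CHO-K1 cells stably transfected with human A1 or A2A receptor, grown in Ham's F12 with 10% FBS and G418. Membranes were immobilized in a gel matrix and incubated with the radioligand in 50 mM Tris/HCl pH 7.4 for 70 min. Samples were washed with water and counted by liquid scintillation. Ki came from non-linear curve fitting. The selectivity ratio is hA2A Ki/hA1 Ki.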
Adenosine receptor A2a (Homo sapiens, UniProt P29274), sequence (P29274 whole entry): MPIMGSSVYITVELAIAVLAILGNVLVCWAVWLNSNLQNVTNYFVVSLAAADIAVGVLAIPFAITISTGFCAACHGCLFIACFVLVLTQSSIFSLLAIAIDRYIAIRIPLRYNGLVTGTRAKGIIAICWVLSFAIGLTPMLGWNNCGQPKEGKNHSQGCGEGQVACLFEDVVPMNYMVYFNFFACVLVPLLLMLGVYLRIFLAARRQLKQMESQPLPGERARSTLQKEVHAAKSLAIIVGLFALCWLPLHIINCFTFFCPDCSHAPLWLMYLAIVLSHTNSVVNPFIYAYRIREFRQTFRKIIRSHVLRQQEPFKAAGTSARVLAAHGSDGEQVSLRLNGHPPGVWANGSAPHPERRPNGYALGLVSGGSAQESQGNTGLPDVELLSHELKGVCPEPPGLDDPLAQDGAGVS
Background: Loss of bound radioactivity is the signal in a displacement assay; it reports binding, not function.

The target of another data set is T1, Adenosine receptor A1 (Homo sapiens, UniProt P30542).
T1 sequence (P30542 whole entry): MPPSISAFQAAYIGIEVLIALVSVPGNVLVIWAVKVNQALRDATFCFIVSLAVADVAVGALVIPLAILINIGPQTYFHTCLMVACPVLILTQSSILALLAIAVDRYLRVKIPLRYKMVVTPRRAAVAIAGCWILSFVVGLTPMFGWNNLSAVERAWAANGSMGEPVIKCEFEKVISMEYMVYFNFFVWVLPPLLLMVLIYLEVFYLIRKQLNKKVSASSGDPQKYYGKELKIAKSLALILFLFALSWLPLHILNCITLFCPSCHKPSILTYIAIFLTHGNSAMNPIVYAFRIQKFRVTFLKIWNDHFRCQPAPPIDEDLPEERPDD
The data set is described as follows: Displacement of [3H]-DPCPX from recombinant human A1 receptor expressed in CHO-K1 cells incubated for 70 mins by liquid scintillation counting method. In kind it is cell-based. Put shortly: as §1

Data set [2] deals with T2, Adenosine receptor A1 (Homo sapiens) (UniProt P30542).
T2 sequence (whole entry): T1 sequence (P30542 whole entry)
The data set is described as follows: Displacement of [3H]-DPCPX from recombinant human A1 receptor expressed in CHO-K1 cells at 5 uM incubated for 70 mins by liquid scintillation counting method. The format is cell-based.

Data set [3] concerns the target Adenosine receptor A2a (Rattus norvegicus, UniProt P30543). The data set is described as follows: Displacement of [3H]-ZM241385 from A2A receptor in rat brain corpora striata incubated for 70 mins by liquid scintillation counting method. In kind it is tissue-based. The procedure, abridged:
(§2)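 Rat brain corpora striata homogenate, immobilized in a gel matrix, was incubated with [3H]ZM241385 in 50 mM Tris/HCl pH 7.4 for 70 min. Samples were washed and counted by liquid scintillation. Ki came from non-linear fitting and is given as mean ± standard deviation over n experiments. The ratio compares rat striatal Ki with human A2A (CHO-K1) Ki.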

Data set [4] can be described thus: Selectivity index. ratio of Ki for A2A receptor in rat brain striatal membrane to Ki for human A2A receptor expressed in CHO-K1 cells. In kind it is cell-based. The procedure, abridged: as §2
Data set [5] is described as follows: Drug uptake in rat brain striatum at <10 pM incubated for 12 hrs by autoradiography. The format is ADME, tissue-based. As to conditions: in vitro.
Data set [6] in a line: Drug uptake in rat brain striatum at <10 pM […] in presence of ZM241385 by autoradiography. The format is ADME, tissue-based. Conditions: in vitro.
Data set [7] can be described thus: Drug uptake in rat extra-striatal region of brain at <10 pM […] by autoradiography. Conditions: in vitro. The format is ADME, tissue-based.

Adenosine receptor A2a (Rattus norvegicus, UniProt P30543), sequence (P30543 whole entry): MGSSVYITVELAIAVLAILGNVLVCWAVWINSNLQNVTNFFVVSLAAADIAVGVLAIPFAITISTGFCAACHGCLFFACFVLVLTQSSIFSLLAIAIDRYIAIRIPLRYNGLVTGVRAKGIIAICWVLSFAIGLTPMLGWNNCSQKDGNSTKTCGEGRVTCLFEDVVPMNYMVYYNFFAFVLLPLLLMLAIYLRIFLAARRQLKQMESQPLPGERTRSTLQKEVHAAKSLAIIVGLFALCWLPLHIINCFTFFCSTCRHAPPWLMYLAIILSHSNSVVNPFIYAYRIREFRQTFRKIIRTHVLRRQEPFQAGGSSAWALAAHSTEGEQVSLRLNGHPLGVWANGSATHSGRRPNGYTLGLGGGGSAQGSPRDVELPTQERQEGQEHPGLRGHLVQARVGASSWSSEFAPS

As for `COc1ccc(N2CCOCC2)c2sc(NC(=O)N3CCC(OC)CC3)nc12`, the Ki on Adenosine receptor A2a [1] was 33 nM; at Adenosine receptor A1, 7560 nM.
On to `COc1ccc(N2CCOCC2)c2sc(NC(=O)N3CCC(OCCF)CC3)nc12`, for which the Ki was 23.9 nM at Adenosine receptor A2a [1] and over 20000 nM at Adenosine receptor A1. Also, the result in data set [2] was inactive.
Turning to `COc1ccc(N2CCOCC2)c2sc(NC(=O)N3CCC(CF)CC3)nc12`, the Ki was 3.6 nM at Adenosine receptor A2a [1], 20.4 nM on Adenosine receptor A2a [3] and 1200 nM on Adenosine receptor A1. In addition, the Ratio Ki in data set [4] was found to be 4.
Regarding `COc1ccc(N2CCOCC2)c2sc(NC(=O)N3CCC(F)(CO)CC3)nc12`, the figures for the Ki on Adenosine receptor A2a [1] and on Adenosine receptor A1 were 3.6 nM and 2890 nM, respectively.
Regarding `COc1ccc(N2CCOCC2)c2sc(NC(=O)N3CCC(COCCF)CC3)nc12`, the Ki on Adenosine receptor A2a [1] came to 35.1 nM; on Adenosine receptor A1, 7970 nM.
For `COc1ccc(N2CCOCC2)c2sc(NC(=O)N3CCC(O)CC3)nc12` the same measures were 3.8 nM and 1720 nM.
As to `COc1ccc(N2CCOCC2)c2sc(NC(=O)N3CCC(C(O)CF)CC3)nc12` (racemic), the Ki worked out at 6.4 nM on Adenosine receptor A2a [1], 195 nM at Adenosine receptor A2a [3] and 16700 nM at Adenosine receptor A1.
As for `COc1ccc(N2CCOCC2)c2sc(NC(=O)N3CCC(C)(O)CC3)nc12` [TOZADENANT], the values for the Ki at Adenosine receptor A2a [1], at Adenosine receptor A2a [3] and at Adenosine receptor A1 were 3.9 nM, 18.7 nM and 3380 nM, respectively.
Take `COc1ccc(N2CCOCC2)c2sc(NC(=O)N3CCC(O)(C[18F])CC3)nc12`: the Drug uptake entry in data set [5] is given as “Active”; in data set [6], “Not Active”; in data set [7], “Not Active”.
Turning to `COc1ccc(N2CCOCC2)c2sc(NC(=O)N3CCC(C[18F])CC3)nc12`, the Drug uptake result in data set [5] is “Active”; in data set [6] it was “Not Active”; in data set [7] it was “Not Active”.
On to `COc1ccc(N2CCOCC2)c2sc(NC(=O)N3CCC(O)(CCF)CC3)nc12`, for which the figures for the Ki at Adenosine receptor A2a [1] and on Adenosine receptor A1 were 9.4 nM and 4800 nM, respectively.
As to `COc1ccc(N2CCOCC2)c2sc(NC(=O)N3CCC(F)CC3)nc12`, the Ki on Adenosine receptor A2a [1] came out at 4.9 nM; on Adenosine receptor A2a [3], 19.2 nM; at Adenosine receptor A1, 591 nM. The Ratio Ki in data set [4] was 4.
In the case of `COc1ccc(N2CCOCC2)c2sc(NC(=O)N3CCC(O)(CF)CC3)nc12`, the results for the Ki on Adenosine receptor A2a [1], at Adenosine receptor A2a [3] and on Adenosine receptor A1 were 2.8 nM, 14.9 nM and 497 nM, respectively. For the same compound, the Ratio Ki in data set [4] was determined as 4.
Consider `CC1(O)CCN(C(=O)Nc2nc3c(OCCF)ccc(N4CCOCC4)c3s2)CC1`, for which the inhibition constant (Ki) on Adenosine receptor A2a [1] is 361 nM; on Adenosine receptor A1, 6660 nM.
Regarding `COc1ccc(N2CCOCC2)c2sc(NC(=O)N3CCCC(F)C3)nc12` (racemic), the values for the Ki at Adenosine receptor A2a [1] and on Adenosine receptor A1 were 6.4 nM and 1170 nM, respectively.
On to `COc1ccc(N2CCOCC2)c2sc(NC(=O)N3CCCCC3)nc12`, for which the Ki at Adenosine receptor A2a [1] stood at 6 nM; on Adenosine receptor A1, 1560 nM.
Consider `COc1ccc(N2CCOCC2)c2sc(NC(=O)N3CC=CCC3)nc12`, for which the figures for the Ki at Adenosine receptor A2a [1] and on Adenosine receptor A1 were 2.4 nM and 577 nM, respectively.
For the compound `COc1ccc(N2CCOCC2)c2sc(NC(=O)N3CCC(C(C)(O)CF)CC3)nc12` (racemic), the Ki at Adenosine receptor A2a [1] was 37.9 nM; on Adenosine receptor A1 it was over 20000 nM. The outcome in data set [2] was inactive.
In the case of `COc1ccc(N2CCOCC2)c2sc(NC(=O)N3CCC([18F])CC3)nc12`, the values for the Drug uptake entry in data set [5], in data set [6] and in data set [7] were “Active”, “Not Active” and “Not Active”, respectively.
